# RGS4 act: RGS4 potentiation or activation; HEK293 M3R/inducible RGS4, carbachol calcium flux Fluo4; stronger effect = lower value; B-score at 10 µM; hit rate 0.92% among 310,000; AID 463111;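 active means B-score of the integrated calcium signal more than 4 SD below the library mean, with starting fluorescence not abnormally high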;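 further: negative B-score means reduced calcium response which marks RGS4 activation or potentiation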
#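 Assay system: Inducible-RGS4 HEK293 cells carrying M3 receptor | Schedule: Compound preincubation 20 min at room temperature before agonist | Signal: Kinetic calcium fluorescence imaging with Fluo4-AM dye, 2 µM | Read-out basis: B score from integrated fluorescence ratio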
# MrgX1 PAM: allosterically activates human MrgX1 receptor signaling. AID 588675. hit rate 0.63% among 310,000. MrgX1-HEK293, Fluo-4 calcium flux, FDSS; stronger effect = higher value. Q96LB2. B-score at 10 µM;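 active means plate-corrected calcium response at least 3 library SD above typical, normal starting fluorescence, not activating the receptor alone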;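 further: compound read alongside a low EC10 to EC30 dose of BAM8-22 agonist; peak minus trough fluorescence over baseline measured at the second addition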
# Target sequence (Q96LB2 whole entry, looked up): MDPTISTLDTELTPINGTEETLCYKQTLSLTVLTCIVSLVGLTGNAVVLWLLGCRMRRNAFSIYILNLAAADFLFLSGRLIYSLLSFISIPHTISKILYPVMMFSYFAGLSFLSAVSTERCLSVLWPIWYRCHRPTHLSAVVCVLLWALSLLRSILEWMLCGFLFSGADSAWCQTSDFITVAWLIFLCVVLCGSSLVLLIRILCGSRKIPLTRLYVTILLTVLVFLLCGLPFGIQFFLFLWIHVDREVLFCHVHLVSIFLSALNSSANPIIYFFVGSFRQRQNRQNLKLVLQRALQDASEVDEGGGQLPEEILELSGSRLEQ
# PHOSPHO1 inh: inhibitors of human PHOSPHO1 phosphatase; Q8TCT1; recombinant PHOSPHO1, absorbance phosphatase assay; inhibition, % at 13.3 µM; hit rate 1.1% among 290,000; in the data active means inhibition above about 60%
# MrgX1 agonist: human MrgX1 receptor agonism, primary screen; MrgX1-HEK293 cells, Fluo-4 calcium fluorescence, agonist mode; stronger effect = higher value; B-score at 10 µM; Q96LB2; AID 588627; hit rate 0.44% among 310,000;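 active means calcium response B-score plate-corrected fluorescence ratio at least 3 library SD, with starting fluorescence B-score inside 5 SD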
#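 Assay system: MrgX1-expressing HEK293 cells / Amount: fifteen thousand cells per well / Doses: test compound in the initial addition of three / Timing: cells plated overnight, dye loaded 0.5 h 37 °C, 0.5 h room temperature / Technique: kinetic calcium dye fluorescence, Fluo-4 NW / Control set: positive and negative controls per plate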
# MrgX1 antag: antagonists of human MrgX1 receptor. Q96LB2. MRGX1-HEK293 calcium flux, Fluo-4, BAM8-22 antagonism; stronger effect = lower value. B-score at 10 µM. hit rate 1.3% among 310,000. AID 588676;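 active means calcium-response B-score plate-corrected more than 3 library SD below zero, starting fluorescence within 5 deviations, no agonist response on first addition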;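 further: peak minus trough fluorescence over baseline after final BAM8-22 challenge near maximal dose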
# RGS4 inh: inhibitors of human RGS4 | hit rate 0.45% among 310,000 | AID 463165 | B-score at 10 µM | P49798 | HEK293 M3R/RGS4 inducible, Fluo-4 calcium flux; stronger effect = higher value; triggered by carbachol at its EC20;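 active means B-score, a plate-corrected calcium signal, over three deviations above library mean, with baseline fluorescence within five deviations of library mean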;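 further: RGS4 expression induced by doxycycline in cells with stable M3 receptor; B-score is computed from the integrated fluorescence ratio over baseline after carbachol; higher B-score means a larger calcium signal and so more RGS4 inhibition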
# Target sequence (P49798 whole entry, looked up): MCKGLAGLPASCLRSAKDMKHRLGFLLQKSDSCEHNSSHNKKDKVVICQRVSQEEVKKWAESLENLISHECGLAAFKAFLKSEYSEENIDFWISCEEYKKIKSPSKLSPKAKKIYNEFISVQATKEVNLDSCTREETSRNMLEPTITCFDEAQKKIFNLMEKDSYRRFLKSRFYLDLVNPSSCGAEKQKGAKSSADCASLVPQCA
# MrgX1 ant reconf: human MrgX1 receptor antagonism, re-confirmation screen. shares compounds with MrgX1 antag. MrgX1-HEK293, BAM8-22 calcium flux, Fluo-4; stronger effect = lower value. remaining BAM8-22 calcium response % of control (stronger effect = lower value), % at 10 µM. hit rate 19% among 2,300;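 active means remaining agonist calcium response no higher than 100% minus 3 SD of agonist-only control wells, with starting fluorescence near control levels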;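 further: agonist BAM8-22 given at a near maximal EC90 to ECmax level; peak minus minimum fluorescence divided by baseline after agonist addition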
# HEK293 Ca flux: MrgX1 antagonist counter-screen hit in parental HEK293 cells | shares compounds with MrgX1 antag | Fluo-4 calcium fluorescence, FDSS | fluorescence ratio F(max-min)/F0 at 10 µM | hit rate 2% among 4,000;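 active means duplicate-averaged calcium fluorescence ratio at least three times the standard deviation of buffer wells, a nonspecific response in parental cells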
# HEK293 Ca counter: activity in parental HEK293 cells without MrgX1; shares compounds with MrgX1 antag; parental HEK293 calcium flux, Fluo-4 fluorescence ratio; stronger effect = higher value; fluorescence ratio F(max-min)/F0 at 10 µM; hit rate 0.4% among 4,000; AID 624114;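 active means calcium fluorescence ratio, averaged over duplicates, at least 3 SD of the buffer-well ratio, meaning a nonspecific response in receptor-free cells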;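 further: untransfected parental HEK293 lacking MrgX1 used as counterscreen for MrgX1 allosteric activators; fluorescence change taken during the second addition on a kinetic imager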
# HEK293 Ca cntr2: counter-screen for MrgX1 activators: effect in parental HEK293 cells; shares compounds with MrgX1 antag; Fluo-4 calcium fluorescence (FDSS); stronger effect = higher value; fluorescence ratio F(max-min)/F0 at 10 µM; hit rate 8.7% among 4,000; AID 624115;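 active means calcium fluorescence ratio at least three times the spread of buffer wells, meaning a non-specific response in parental cells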
# Starred values were filed as active, the others as inactive; i = inactive; . = no result given. This is a sample that favours compounds with a hit; in the whole collection about 4.5% have one here.
SMILES,RGS4 act,MrgX1 PAM,PHOSPHO1 inh,MrgX1 agonist,MrgX1 antag,RGS4 inh,MrgX1 ant reconf,HEK293 Ca flux,HEK293 Ca counter,HEK293 Ca cntr2
O=C(O)CCC(=O)NCc1ccc(F)cc1,i,i,9.1,i,-6.29*,i,i,i,i,i
CSc1n[nH]c(NC(C)=O)n1,i,i,-1.1,i,i,i,.,.,.,.
CCOC(=O)C(NC(=O)c1ccccc1)(Nc1cc(C)on1)C(F)(F)F (stereo not drawn),i,i,7.0,i,i,i,.,.,.,.
CCOC(=O)c1c(-c2cccc([N+](=O)[O-])c2)csc1N,i,i,-21.2,i,i,i,.,.,.,.
N=c1c(S(=O)(=O)c2ccc(Br)cc2)cc2c(=O)n3ccccc3nc2n1Cc1ccco1,i,i,11.9,i,-4.56*,i,82.2%*,i,i,i
c1cncc(-c2nnc3n2N=C(c2cccs2)CS3)c1,i,i,7.0,i,-4.71*,i,i,i,i,i
COc1cccc(CNC(=O)CCC2CCCN(C3CCOCC3)C2)c1 (stereo not drawn),i,i,19.9,i,i,i,.,.,.,.
CN1CCN(S(=O)(=O)c2cccc(C(=O)Nc3nc(-c4ccccc4)cs3)c2)CC1,i,i,46.5,i,i,i,.,.,.,.
COCC1CCCCC1OS(N)(=O)=O (stereo not drawn),i,i,-1.7,i,i,i,.,.,.,.
O=C(CCCN1C(=O)S/C(=C/C=C/c2ccccc2)C1=O)Nc1ccc(C(=O)O)cc1,i,i,-5.7,i,i,i,.,.,.,.
COc1cccc(C(=O)Nc2cccc(C(C)=O)c2)c1,i,i,-8.2,i,-8.04*,i,i,i,i,i
O=C(CN1C(=O)S/C(=C\c2ccccn2)C1=O)Nc1ccccc1,i,i,-21.0,i,i,i,.,.,.,.
O=C(Nc1cccnc1)C1CCN(S(=O)(=O)c2ccc(Cl)cc2)CC1,i,i,51.6,i,-7.89*,i,i,i,i,i
COc1cccc(-c2cc(C(=O)NC3CCCCC3)no2)c1,i,i,28.0,i,i,i,.,.,.,.
COC(=O)c1ccccc1NC(=O)c1cccc(NC(=O)C(C)C)c1,i,i,24.6,i,i,i,.,.,.,.
NNc1nc(-c2ccccc2Cl)nc2ccccc12,i,i,24.7,i,i,i,.,.,.,.
COc1ccc(/C=C/C(=O)O)cc1COc1cccc(C)c1,i,i,3.4,i,i,i,.,.,.,.
CC(=O)Nc1ccc(Nc2nc(C)c([N+](=O)[O-])c(Nc3ccc(NC(C)=O)cc3)n2)cc1,i,i,-2.0,i,-22.1*,i,82.2%*,i,i,i
Cc1ccc(C(=O)NCc2ccco2)cc1,i,i,-11.3,i,-5.32*,i,i,i,i,i
COc1ccc(CCNC(=O)CSc2ccccc2)cc1OC,i,i,-4.9,i,i,i,.,.,.,.
O=C(NCCc1ccccc1)c1ccc2c(=O)[nH]c3c(C(=O)NCC4CCCO4)sc(=S)n3c2c1 (stereo not drawn),i,i,22.3,i,i,i,.,.,.,.
Cc1ccc(NS(=O)(=O)c2ccc(C(=O)NCc3ccncc3)cc2)cc1,i,i,.,i,-4.62*,i,78.6%*,i,i,i
CC(C(=O)Nc1cccc(S(=O)(=O)N2CCOCC2)c1)N1CCN(c2ccc(F)cc2)CC1 (stereo not drawn),i,i,-2.7,i,i,i,.,.,.,.
COc1ccc(NC(=O)NCc2cccnc2)cc1,i,i,22.6,i,-7.56*,i,i,i,i,i
COC(=O)c1cccc(NC(=O)CSc2nc3cccnc3n2C)c1,.,i,2.9,i,-4.77*,.,74.4%*,i,i,i
SMILES,RGS4 act,MrgX1 PAM,PHOSPHO1 inh,MrgX1 agonist,MrgX1 antag,RGS4 inh,MrgX1 ant reconf,HEK293 Ca flux,HEK293 Ca counter,HEK293 Ca cntr2
COc1cc(C(=O)OC(C)CN2CCCCC2)cc(OC)c1OC (stereo not drawn),i,i,39.0,i,i,i,.,.,.,.
Cc1ccc(-n2cccc2/C=C2/C(=N)N3C(=NC2=O)SN=C3S(C)(=O)=O)cc1Cl,.,i,-10.7,i,i,.,.,.,.,.
CCC(C(=O)Nc1c2c(nn1C(C)(C)C)CS(=O)(=O)C2)c1ccccc1 (stereo not drawn),i,i,-5.4,i,-8.06*,i,i,i,i,i
CCOC(=O)c1sc2cc([N+](=O)[O-])cc(SCC(C)C)c2c1N,i,i,64.0*,i,-10*,i,i,0.598*,i,i
Cc1ccc(NC(=O)C(c2ccccc2)c2ccccc2)c(O)c1,i,i,31.9,i,i,i,.,.,.,.
CCOC(=O)c1c(C)[nH]c(C)c1S(=O)(=O)N(C)CC(=O)Nc1cc(C)ccc1OC,i,i,1.5,i,-9.1*,i,i,i,i,i
CC1CN(C(=O)C2CCCCC2)C(C)CN1C(=O)C1CCCCC1 (stereo not drawn),i,i,-2.3,i,i,i,.,.,.,.
COc1ccc(-c2csc(NC(=O)CSc3nc(SC)ns3)n2)cc1,i,i,-0.5,i,i,i,.,.,.,.
O=C1N=C(N2CCN(c3ccccc3)CC2)S/C1=C/c1cccs1,i,i,3.5,i,i,i,.,.,.,.
CCC(Sc1ncccc1C(=O)O)C(=O)N1CCOCC1 (stereo not drawn),i,i,-74.9,i,-6.79*,i,80.2%*,i,i,i
COc1ccccc1NC(=O)CCC(=O)OCc1ccc(Cl)cc1,i,i,22.8,i,-4.8*,i,i,i,i,i
C(#Cc1ccccc1)CN1CCCCC1,i,i,53.2,i,i,i,.,.,.,.
